Test results taken from ChEMBL document CHEMBL4325889, “Natural products hybrids: 3,5,4'-Trimethoxystilbene-5,6,7-trimethoxyflavone chimeric analogs as potential cytotoxic agents against diverse human cancer cells” (Eur J Med Chem, 2019).
Calls of active or inactive are those of the source. No cut-off for these calls is given here.

Experiments:
MOLT-4 = assay: Growth inhibition of human MOLT4 cells at 10 uM after 48 hrs by SRB assay relative to control; type: functional; details: MOLT-4, 48 h, read-out: GI
Method in brief: (§1)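 Screened at the National Cancer Institute by the standard NCI protocol using the sulforhodamine B assay, which measures cellular protein. Single dose of 10 µM. Result is percent growth inhibition; values above 100% mean cell number fell below the initial population. Values are the average of duplicates.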

SR = assay: Growth inhibition of human SR cells at 10 uM after 48 hrs by SRB assay relative to control; type: functional; details: read-out: GI
Method in brief: (§2)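 NCI screen against its human cancer cell line panel by the standard NCI protocol, SRB protein stain. Single dose of 10 μM. Percent growth inhibition versus control; values above 100% mean the cell population fell below the starting number. Each value is the mean of duplicates.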

A549 = assay: Growth inhibition of human A549 cells at 10 uM after 48 hrs by SRB assay relative to control; type: functional; details: A549, 48 h, read-out: GI; method in brief: as §1
NCI-H226 = assay: Growth inhibition of human NCI-H226 cells at 10 uM after 48 hrs by SRB assay relative to control; type: functional; details: NCI-H226, 48 h, read-out: GI; method in brief: as §1
NCI-H460 = assay: Growth inhibition of human NCI-H460 cells at 10 uM after 48 hrs by SRB assay relative to control; type: functional; details: NCI-H460, 48 h, read-out: GI; method in brief: as §1
NCI-H522 = assay: Growth inhibition of human NCI-H522 cells at 10 uM after 48 hrs by SRB assay relative to control; type: functional; details: NCI-H522, 48 h, read-out: GI; method in brief: as §1
HCT-15 = assay: Growth inhibition of human HCT15 cells at 10 uM after 48 hrs by SRB assay relative to control; type: functional; details: HCT-15, 48 h, read-out: GI; method in brief: as §1
KM12 = assay: Growth inhibition of human KM12 cells at 10 uM after 48 hrs by SRB assay relative to control; type: functional; details: KM12, 48 h, read-out: GI; method in brief: as §1
SW-620 = assay: Growth inhibition of human SW620 cells at 10 uM after 48 hrs by SRB assay relative to control; type: functional; details: SW-620, 48 h, read-out: GI; method in brief: as §2
SF-268 = assay: Growth inhibition of human SF268 cells at 10 uM after 48 hrs by SRB assay relative to control; type: functional; details: SF-268, 48 h, read-out: GI; method in brief: as §1
LOX IMVI = assay: Growth inhibition of human LOXIMVI cells at 10 uM after 48 hrs by SRB assay relative to control; type: functional; details: read-out: GI; method in brief: as §1
SK-MEL-2 = assay: Growth inhibition of human SK-MEL-2 cells at 10 uM after 48 hrs by SRB assay relative to control; type: functional; details: SK-MEL-2, 48 h, read-out: GI; method in brief: as §1
OVCAR-5 = assay: Growth inhibition of human OVCAR5 cells at 10 uM after 48 hrs by SRB assay relative to control; type: functional; details: OVCAR-5, 48 h, read-out: GI; method in brief: as §1
OVCAR-8 = assay: Growth inhibition of human OVCAR8 cells at 10 uM after 48 hrs by SRB assay relative to control; type: functional; details: OVCAR-8, 48 h, read-out: GI; method in brief: as §1
786-0 = assay: Growth inhibition of human 786-0 cells at 10 uM after 48 hrs by SRB assay relative to control; type: functional; details: 786-0, 48 h, read-out: GI; method in brief: as §1
ACHN = assay: Growth inhibition of human ACHN cells at 10 uM after 48 hrs by SRB assay relative to control; type: functional; details: read-out: GI; method in brief: as §1
RXF 393 = assay: Growth inhibition of human RXF393 cells at 10 uM after 48 hrs by SRB assay relative to control; type: functional; details: RXF 393, 48 h, read-out: GI; method in brief: as §1
TK-10 = assay: Growth inhibition of human TK10 cells at 10 uM after 48 hrs by SRB assay relative to control; type: functional; details: TK-10, 48 h, read-out: GI; method in brief: as §2
PC-3 = assay: Growth inhibition of human PC3 cells at 10 uM after 48 hrs by SRB assay relative to control; type: functional; details: PC-3, 48 h, read-out: GI; method in brief: as §1
BT-549 = assay: Growth inhibition of human BT549 cells at 10 uM after 48 hrs by SRB assay relative to control; type: functional; details: BT-549, 48 h, read-out: GI; method in brief: as §1
MDA-MB-468 = assay: Growth inhibition of human MDA-MB-468 cells at 10 uM after 48 hrs by SRB assay relative to control; type: functional; details: MDA-MB-468, 48 h, read-out: GI; method in brief: as §1
L132 = assay: Cytotoxicity against human L-132 cells after 48 hrs by MTT assay; type: cell-based; details: L132, 48 h
Method in brief: (§3)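 Normal human lung epithelial L132 and ovarian epithelial IOSE-80PC cells were tested by MTT viability assay, and IC50 was determined.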

[1] = Cytotoxicity against human IOSE-80PC cells after 48 hrs by MTT assay; type: cell-based; method in brief: as §3
HeLa [2] = assay: Antiproliferative activity against human HeLa cells after 48 hrs by MTT assay; type: functional, cell-based
Method in brief: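 HeLa cervical cancer cells, growth inhibition measured by MTT viability assay, and IC50 determined.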

HeLa [3] = assay: Induction of morphological changes in human HeLa cells assessed as nuclear fragmentation at 10 uM after 48 hrs by DAPI staining based fluorescence microscopic method; type: functional, cell-based
Method in brief: (§4)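 HeLa cells exposed to 10 µM for 48 h, then stained with DAPI. Nuclear shape, size and density (bright condensed, fragmented chromatin, apoptotic bodies) examined by fluorescence microscopy under 358 nm excitation, against untreated control cells.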

HeLa [4] = assay: Induction of morphological changes in human HeLa cells assessed as chromatin condensation at 10 uM after 48 hrs by DAPI staining based fluorescence microscopic method; type: functional, cell-based; method in brief: as §4
HeLa [5] = assay: Cell cycle arrest in human HeLa cells assessed as accumulation at sub-G1 phase after 48 hrs by propidium iodide staining based flow cytometry (reference value: 4.43%); type: functional
HeLa [6] = assay: Induction of apoptosis in human HeLa cells assessed as live cells at 2.5 uM by Annexin V-FITC/propidium iodide staining based flow cytometry (reference value: 85.2%); type: functional
Method in brief: (§5)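 HeLa human cervical cancer cells treated with increasing concentrations or for increasing incubation times. Cells stained with annexin V-FITC and propidium iodide and analysed by FACS. Gating: early apoptotic = annexin+/PI−, late apoptotic = annexin+/PI+.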

HeLa [7] = assay: Induction of apoptosis in human HeLa cells assessed as live cells at 5 uM by Annexin V-FITC/propidium iodide staining based flow cytometry (reference value: 85.2%); type: functional; method in brief: as §5
HeLa [8] = assay: Induction of apoptosis in human HeLa cells assessed as early apoptotic cells at 10 uM by Annexin V-FITC/propidium iodide staining based flow cytometry (reference value: 5.7%); type: functional; method in brief: as §5
HeLa [9] = assay: Induction of apoptosis in human HeLa cells assessed as necrotic cells at 10 uM by Annexin V-FITC/propidium iodide staining based flow cytometry (reference value: 2.2%); type: functional; method in brief: as §5
HeLa [10] = assay: Induction of apoptosis in human HeLa cells assessed as necrotic cells after 12 hrs by Annexin V-FITC/propidium iodide staining based flow cytometry (reference value: 0.9%); type: functional; method in brief: as §5
HeLa [11] = assay: Induction of apoptosis in human HeLa cells assessed as late apoptotic cells after 24 hrs by Annexin V-FITC/propidium iodide staining based flow cytometry (reference value: 3.6%); type: functional; method in brief: as §5

| Structure (SMILES) | inhibition of growth at 10 µM (MOLT-4) [%] | inhibition of growth at 10 µM (A549) [%] | inhibition of growth at 10 µM (NCI-H226) [%] | inhibition of growth at 10 µM (NCI-H522) [%] | inhibition of growth at 10 µM (HCT-15) [%] | inhibition of growth at 10 µM (KM12) [%] | inhibition of growth at 10 µM (SW-620) [%] | inhibition of growth at 10 µM (SF-268) [%] | inhibition of growth at 10 µM (LOX IMVI) [%] | inhibition of growth at 10 µM (SK-MEL-2) [%] | inhibition of growth at 10 µM (OVCAR-5) [%] | inhibition of growth at 10 µM (OVCAR-8) [%] | inhibition of growth at 10 µM (786-0) [%] | inhibition of growth at 10 µM (ACHN) [%] | inhibition of growth at 10 µM (RXF 393) [%] | inhibition of growth at 10 µM (TK-10) [%] | inhibition of growth at 10 µM (PC-3) [%] | inhibition of growth at 10 µM (BT-549) [%] | inhibition of growth at 10 µM (MDA-MB-468) [%] | IC50 (L132) [µM] | also measured |
| --- | --- | --- | --- | --- | --- | --- | --- | --- | --- | --- | --- | --- | --- | --- | --- | --- | --- | --- | --- | --- | --- |
| COc1cc(NC(=O)c2cccc(-c3cc(=O)c4c(OC)c(OC)c(OC)cc4o3)c2)cc(OC)c1OC | 89.6 | 56.5 | 41.5 | 65.3 | 59.3 | 54.2 | 33 | 32.9 | 75.6 | 58.3 | 14 | 69.1 | 68.2 | 43.3 | 46.8 | 30.6 | 47.6 | 73 | 52.6 | > 100 | inhibition of growth at 10 µM (SR): 70.2%; inhibition of growth at 10 µM (NCI-H460): 70%; IC50 [1]: 67.6 µM; Activity (HeLa [2]): Active; Activity (HeLa [3]): Active; Activity (HeLa [4]): Active; Activity (HeLa [5]): 26.61%; Activity (HeLa [6]): 79%; Activity (HeLa [7]): 59.4%; Activity (HeLa [8]): 22.6%; Activity (HeLa [9]): 12.6%; Activity (HeLa [10]): 1%; Activity (HeLa [11]): 4.4% |
| COc1ccccc1C(=O)Nc1cccc(-c2cc(=O)c3c(OC)c(OC)c(OC)cc3o2)c1 | 71.2 | 51.8 | 41.6 | 55.7 | 58.5 | 61.6 | 36.6 | 45.5 | 64.6 | 68.8 | 18.8 | 61.3 | 54.7 | 57 | 41 | 46.6 | 70 | 54.1 | 60.8 | > 100 | IC50 [1]: > 100 µM |
| COc1cc2oc(-c3cccc(NC(=O)c4ccc5c(c4)OCO5)c3)cc(=O)c2c(OC)c1OC | 97.1 | 48.7 | 34.3 | 63.3 | 67.9 | 48.7 | 36 | 51.9 | 60.5 | 37.6 | 6.14 | 53.7 | 80.5 | 52.2 | 53.5 | 38.4 | 112 | 58.6 | 24.5 | 55 | inhibition of growth at 10 µM (SR): 88.5%; inhibition of growth at 10 µM (NCI-H460): 72.8%; IC50 [1]: > 100 µM |
| COc1cc(NC(=O)c2cccc(-c3cc(=O)c4c(O)c(OC)c(OC)cc4o3)c2)cc(OC)c1OC | 27.2 | 59.5 | 92.3 | 58.8 | 40.1 | 46.1 | 26.7 | 38.1 | 67 | 30.4 | 22.6 | 76.9 | 33.7 | 83.7 | 25 | 25.2 | 50.2 | 93 | 40.1 | > 100 | inhibition of growth at 10 µM (SR): 45.6%; inhibition of growth at 10 µM (NCI-H460): 46.2%; IC50 [1]: > 100 µM |
